pCIP destab = compounds decreasing mouse p/CIP protein stability. AID 1984. F442A p/CIP-EGFP cells, EGFP fluorescence, 16 h. 290,000 compounds, 0.01% hits. Q05BA5. decrease of EGFP signal, % at 10 µM;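 active = EGFP signal decrease of at least 30% at 10 µM or well 3 SD below plate mean, unless failing retest; inactive = the rest, including hits failing retest or dose response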
PP1 inh = counter-screen for PP5 inhibitors: inhibitors of human PP1-alpha; P62136; purified PP1alpha, OMFP fluorescence; inhibition, % at 6.7 µM; 320,000 compounds, 0.9% hits; AID 2235;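 active = inhibition above the mean inhibition of all tested compounds plus 3 SD, computed separately for each screening campaign, cut at about 15% in these data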
AI-2 QS mod = Vibrio harveyi AI-2 quorum sensing modulation; Vibrio harveyi JMH597 AI-2 luminescence/OD600 ratio, 9 h; stronger effect = lower value; strain lacks LuxN and CqsS sensors; 0 = neutral-control median; activity change, % at 7.5 µM; 300,000 compounds, 0.4% hits; AID 2094; in the data active = activity change below about -75%, passing the limit was not always enough; inconclusive = no clear call, values can overlap the other calls;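 also: luminescence divided by OD600 gain over 9 h not by final OD600 alone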
UBC13 inh = blocks human UBC13 polyubiquitin chain formation; P61088; TR-FRET; inhibition, % at 20 µM; 330,000 compounds, 0.47% hits; AID 485273; in the data active = inhibition above about 45%, passing the limit was not always enough; inconclusive = no clear call, values can overlap the other calls
T cruzi repl = blocks replication of Trypanosoma cruzi; T. cruzi beta-gal in NIH3T3, luminescence, 90 h; 300,000 compounds, 1.4% hits; inhibition, % (test concentration not listed);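 active = mean inhibition across valid replicates above about 55%, limit read from the data; inconclusive = mean below that limit but half or more replicates reach it; inactive = mean below it, under half of replicates reach it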;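 also: signal also drops with host cell toxicity which is not excluded here; 0% = plate median of DMSO wells and 100% = zero luminescence signal; higher percent means less beta-gal luminescence so fewer parasites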
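compound dosing = single 50 nL compound addition per well in DMSO | material = NIH/3T3 host cells with β-galactosidase reporter T. cruzi | input = 5,000 host fibroblasts per well | timing = ≥90 h infection period, 3 h prior cell attachment | read-out basis = percent inhibition of parasite-derived β-gal signal | detection = GalScreen β-gal luminescence, detergent lysis, 60 min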
An asterisk follows results filed as active; ? = inconclusive; nt = no result shown. Rows were chosen to be rich in hits. Some 2.8% of all compounds tested hit in one or more screens of this group.

SMILES	pCIP destab	PP1 inh	AI-2 QS mod	UBC13 inh	T cruzi repl
Cc1ccc(C)c(NC(=O)CCC(=O)N/N=C/c2cc([N+](=O)[O-])ccc2O)c1	-6.0	-1.4	403.5	-15.4	-22.8
CC1=C(n2nnc([N+](=O)[O-])n2)C(c2cccnc2)C(C#N)=C(N)O1 (stereo unspecified)	-6.6	-1.9	26.6	4.0	56.6*
COc1ccc(-c2ccc(-c3noc(-c4ccco4)n3)c(OC)n2)cc1	3.3	16.3*	14.8	16.0	-13.2
CC(C)(C)n1nnnc1C(c1cccs1)N(Cc1cccnc1)Cc1ccccc1Cl (stereo unspecified)	-6.1	12.7	37.5	1.9	70.6*
CCC(=O)Nc1c(-c2ccccc2Cl)c(=O)c2ccccc2n1CC	-16.9	-0.3	9.4	2.7	5.1
CCC(Sc1nc2ccncc2[nH]1)C(=O)Nc1ccc(C)c(Cl)c1 (stereo unspecified)	-2.7	3.9	11.3	-5.4	61.9*
Cc1ccc(-c2csc3ncnc(SCc4ccc(C(=O)O)cc4)c23)cc1	-15.0	16.0*	91.6	-8.9	-21.9
c1cc2c(cc1OCCNC1CCCC1)CCC2	-6.3	-1.2	14.5	-3.2	-21.3
CN(C)c1ncc(C2=C(Cl)C(=O)C(N3CCCC3)=C(Cl)C2=O)s1	nt	16.6*	135.2	-57.4	20.4
CC1=[N+](C)c2ccc3ccccc3c2C1(C)C	-5.3	-2.7	23.4	-42.6	69.4*
O=C([C@@H]1CCCN1C(=O)c1cccs1)N1CCN(S(=O)(=O)c2cccc(F)c2)CC1	nt	-1.5	nt	0.7	nt
CC(C)CCn1c(=O)c2sccc2n2c(CCCC(=O)N3CCC(N4CCCCC4)CC3)nnc12	-13.4	-1.8	5.6	4.1	19.9
O=C(Cn1c(C(=O)OCCO)cc2ccccc21)c1ccccc1	-8.4	0.1	13.0	-3.6	-3.4
COc1cc2c(-c3ccccc3)c(C)oc2cc1/C=N/NC(N)=S	nt	-2.4	4.1	-4.0	89.3*
O=C(c1cnn2c(C(F)(F)F)cc(-c3cccs3)nc12)N1CCN(Cc2ccccc2)CC1	2.9	0.8	-4.1	10.5	74.6*
O=C(Nc1cccc(-n2cnnn2)c1)c1ccc(Cl)cc1Cl	-8.9	1.1	3.8	2.0	16.3
Clc1ccccc1OCc1nnc(-c2ccccc2Br)o1	-14.0	2.4	-5.7	-0.6	-0.6
CC(C)CCNC(=O)CNC(=S)N(Cc1ccccc1)Cc1cccnc1	1.8	1.4	9.6	1.0	61.0*
Cc1ccc2c(c1C)NC(=O)C21N2CCCC2C(C(=O)c2ccc3ccccc3c2)C12C(=O)Nc1ccccc12 (stereo unspecified)	-5.6	nt	nt	nt	nt
O=C(CCN1C(=O)/C(=C/c2ccccc2)SC1=S)NCCCN1CCOCC1	-6.3	0.0	nt	-10.5	54.8*
O=C(NCCc1ccc(Cl)cc1)C1CCCN(S(=O)(=O)N2CCCCCC2)C1 (stereo unspecified)	-11.7	3.0	31.2	9.3	9.4
CN(C)CCN(C(=O)c1ccc(N2C(=O)CCC2=O)cc1)c1nc2cc3c(cc2s1)OCO3	-4.8	9.1	2.6	-6.1	56.7*
O=c1cc(O)nc(SC23CC4CC(CC(C4)C2)C3)[nH]1	-13.8	15.6*	29.4	-2.9	-28.5
O=C(Nc1ccc(S(=O)(=O)NC2=NCCCCC2)cc1)c1ccc([N+](=O)[O-])s1	nt	-3.8	12.5	-15.6	64.9*
COc1ccc(-c2ccnc3nc(N4CCOCC4)nn23)cc1	0.4	-11.6	6.8	12.7	-9.2
SMILES	pCIP destab	PP1 inh	AI-2 QS mod	UBC13 inh	T cruzi repl
FC(F)(F)c1cnc(COc2cc(Cl)cc(Cl)c2)c(Cl)c1	8.1	-5.1	11.9	1.6	-6.7
Cc1ccc2nc(N(CCN(C)C)C(=O)c3ccc4ccccc4c3)sc2c1	3.4	-1.0	14.0	20.2	25.9
Cc1ccc(NC(=O)NC(=O)COc2c(F)c(F)cc(F)c2F)c(C)c1	nt	nt	nt	13.8	nt
CNc1cc(C)c(C#N)c2nc3ccccc3n12	-5.6	0.1	10.2	-12.9	-2.2
CCC(=O)NC(c1cc(Cl)c2cccnc2c1O)C(C)C (stereo unspecified)	nt	-2.7	nt	-12.0	nt
C/C(=N\NC(=O)c1ccc(CN2CCc3ccccc3C2)cc1)c1ccccc1O	14.5	2.5	95.8	6.4	64.4*
O=C(NNC(=O)c1ccc([N+](=O)[O-])o1)c1ccccc1	-7.6	-2.2	?	-12.4	58.2*
Cc1cc(NC(=O)c2ccc([N+](=O)[O-])o2)ccc1NC(=O)c1ccco1	-9.1	nt	-94.0*	nt	44.0
CCn1c(NC(=S)Nc2ccccc2)nc2ccccc21	1.7	3.9	5.9	8.7	65.1*
CN(C)CCCN(C(=O)c1ccc2c(c1)OCCO2)c1nc2cc3c(cc2s1)OCO3	-11.1	-1.0	21.5	-5.4	36.2
COc1ccc(C(=O)NCC2(N3CCCCC3)CCCCC2)cc1S(=O)(=O)N(C)C	-7.8	0.0	7.1	3.6	20.6
COCCn1c(=S)[nH]c2cc(C(=O)N3CCc4ccccc43)ccc2c1=O	-1.2	3.0	-77.6*	0.4	-16.4
COc1cc(CNCCc2ccccc2F)ccc1OCC(=O)N1CCCCC1	-5.7	-11.3	30.8	-10.6	61.8*
Cc1ccnc(NS(=O)(=O)c2ccc(NC(=O)c3ccc([N+](=O)[O-])s3)cc2)n1	-2.8	-1.9	38.1	-9.2	66.9*
CC(C)CCC1(C)NC(=O)N(CC(=O)NCC(=O)Nc2ccc(F)c(F)c2F)C1=O (stereo unspecified)	nt	nt	nt	-4.1	nt
CCOC(=O)c1c(C)[nH]c(C(=O)OCC(=O)Nc2sc(C(=O)N(C)C)c(C)c2C(=O)OCC)c1C	nt	2.5	13.8	10.5	68.7*
COCCCNC(=O)c1cc(Sc2ccc(F)cc2)nc2ccccc12	-6.8	-2.2	6.5	-16.2	-16.2
OC(COCC(F)(F)C(F)(F)C(F)(F)C(F)F)Cn1c2ccccc2c2ccccc21 (stereo unspecified)	-5.5	-7.1	20.0	21.7	59.2*
Cc1ccc(C#CC[N+]2(CC#Cc3ccc(C)cc3)CCCCC2)cc1	-28.9	-0.8	18.1	18.4	74.3*
O=C(O)c1ccc(NC(=S)NC(=O)c2cccc(COc3ccccc3)c2)cc1	-7.0	13.8	-2.2	-26.1	-3.8
O=C(CC1SC(N2CCCC2)=NC1=O)Nc1ccc(C(=O)Nc2ncccc2O)cc1 (stereo unspecified)	nt	-2.9	16.2	-0.4	-11.2
CCN1CCN(c2ccc(S(=O)(=O)N3CCOCC3)cc2NC(=O)CCSC)CC1	nt	0.7	nt	23.8	nt
CCN1C(=O)/C(=C/c2cccs2)SC1=Nc1ccc(OC)cc1	-13.0	-1.4	50.3	0.5	12.6
O=C(NCc1cccnc1)c1ccc([N+](=O)[O-])o1	-2.9	-4.9	-109.5*	-12.0	73.6*
COCCN1Cc2cccc(C(=O)NCCCN3CCCC3=O)c2C1=O	-17.4	-5.7	32.8	-1.5	-7.0
CN1CCN(NC(=O)c2cn(-c3ccccc3)nc2-c2cccc(Br)c2)CC1	-3.6	1.2	18.1	12.6	55.9*
Cc1nn(-c2ccccn2)c2nc(-c3cccs3)cc(C(=O)NCc3ccco3)c12	4.6	16.9*	23.4	18.1	9.9
O=C(NN(c1ccccc1)c1ccccc1)c1ccc([N+](=O)[O-])o1	1.7	-1.3	24.2	-0.8	63.6*
O=C(CNC(=S)N(Cc1ccccc1)Cc1cccnc1)NCCc1ccccc1	-4.3	1.9	19.3	7.3	46.9

Assay outcomes as filed in PubChem.
